Active and inactive are the calls of the source. No cut-off for these calls is given here.
Assays:
SK-MEL = assay: Cytotoxicity against human SK-MEL cells after 48 hrs by neutral red assay; format: functional, cell-based
In short: (§1)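 Cells seeded at 25,000 per well and incubated 24 h, then exposed to samples for 48 h. Viable cells were counted by neutral red, with DMSO as vehicle control. IC50 or TC50 values were derived from logarithmic plots of growth inhibition versus concentration.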

KB = assay: Cytotoxicity against human KB cells after 48 hrs by neutral red assay; format: functional, cell-based; in short: as §1
BT-549 = assay: Cytotoxicity against human BT549 cells after 48 hrs by neutral red assay; format: functional, cell-based; in short: as §1
SK-OV-3 = assay: Cytotoxicity against human SKOV3 cells after 48 hrs by neutral red assay; format: functional, cell-based; in short: as §1
Vero = assay: (§2) Toxicity against african green monkey Vero cells after 48 hrs by neutral red assay; format: cell-based; conditions: chlorocebus sabaeus, vero, 48 h; in short: as §1
[1] = Toxicity against pig LLC-PK11 cells after 48 hrs by neutral red assay; format: cell-based, Sus scrofa; conditions: for CC50 at 48 h: LLC-PK11 cells, read-out: TC50; in short: as §1
Plasmodium falciparum [2] = assay: Antiplasmodial activity against Plasmodium falciparum D6 infected in RBCs by parasitic LDH release assay; format: functional, organism-based
In short: (§3)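 Infected erythrocytes at 2% parasitemia and 2% hematocrit, in RPMI 1640 with 10% human serum and amikacin 60 μg/mL, were exposed to serial dilutions under N2/O2/CO2 (90:5:5) at 37°C for 72 h. LDH was read with Malstat reagent (30 min), then NBT/PES in the dark (60 min), stopped with 5% acetic acid, at 650 nm. IC50 came from percent growth dose-response curves.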

[3] = Selectivity index, ratio of TC50 for african green monkey (Cercopithecus aethiops) Vero cells to IC50 for Plasmodium falciparum D6; format: toxicity, cell-based
Plasmodium falciparum [4] = assay: Antiplasmodial activity against Plasmodium falciparum W2 infected in RBCs by parasitic LDH release assay; format: functional, organism-based; in short: as §3
[5] = Selectivity index, ratio of TC50 for african green monkey (Cercopithecus aethiops) Vero cells to IC50 for Plasmodium falciparum W2; format: toxicity, cell-based
[6] = Toxicity against african green monkey Vero cells; format: cell-based; conditions: chlorocebus sabaeus; in short: as §1
Leishmania donovani = assay: Antileishmanial activity against Leishmania donovani promastigotes after 48 hrs by alamar blue assay; format: functional, organism-based; conditions: for IC50: read-out: IC50
Candida albicans = assay: Antifungal activity against Candida albicans ATCC 90028 by modified CLSI/NCCLS method; format: functional, organism-based
Nakaseomyces glabratus = assay: Antifungal activity against Candida glabrata ATCC 90030 by modified CLSI/NCCLS method; format: functional, organism-based
Pichia kudriavzevii = assay: Antifungal activity against Candida krusei ATCC 6258 by modified CLSI/NCCLS method; format: functional, organism-based; conditions: Pichia kudriavzevii, ATCC 6258; read-out: IC50
Cryptococcus neoformans = assay: Antifungal activity against Cryptococcus neoformans ATCC 90113 by modified CLSI/NCCLS method; format: functional, organism-based
Aspergillus fumigatus = assay: Antifungal activity against Aspergillus fumigatus ATCC 90906 by modified CLSI/NCCLS method; format: functional, organism-based
Staphylococcus aureus = assay: Antibacterial activity against methicillin-resistant Staphylococcus aureus ATCC 43300 by modified CLSI/NCCLS method; format: functional, organism-based
[7] = test system: Mycobacterium intracellulare; assay: Antibacterial activity against Mycobacterium intracellular ATCC 23068 by Franzblau method; format: functional, organism-based
[8] = as §2; format: cell-based; conditions: chlorocebus sabaeus, Vero cells; read-out: TC50; in short: as §1
Escherichia coli = assay: Antibacterial activity against Escherichia coli ATCC 35218 by modified CLSI/NCCLS method; format: functional, organism-based; conditions: Escherichia coli, ATCC 35218; read-out: IC50
Pseudomonas aeruginosa = assay: Antibacterial activity against Pseudomonas aeruginosa ATCC 27853 by modified CLSI/NCCLS method; format: functional, organism-based
[9] = Homo sapiens, SK-MEL, 48 h, read-out: IC50
[10] = Mycobacterium intracellulare, ATCC 23068, read-out: IC50

## COc1cccc2c1C(=O)c1c(O)c3c(c(O)c1C2=O)C[C@@](O)(C(=O)CO)C[C@@H]3O[C@H]1C[C@H](N)[C@H](O)[C@H](C)O1 [DOXORUBICIN]
SK-MEL; [9]
  IC50: 1.73 µM
KB; Homo sapiens, KB, 48 h, read-out: IC50
  IC50: 2.04 µM
BT-549; Homo sapiens, BT-549, 48 h, read-out: IC50
  IC50: 1.96 µM
SK-OV-3; Homo sapiens, SK-OV-3, 48 h, read-out: IC50
  IC50: 2.04 µM
Vero
  TC50: Non-toxic
[1]
  CC50 at 48 h: 1.29 µM

## C[C@@H]1CC[C@H]2[C@@H](C)C(=O)O[C@@H]3O[C@@]4(C)CC[C@@H]1[C@]32OO4 [ARTEMISININ]
Plasmodium falciparum [2]
  IC50: 0.0329 µM
[3]
  selectivity ratio: > 51
Plasmodium falciparum [4]
  IC50: 0.0425 µM
[5]
  selectivity ratio: > 40
[6]
  CC50: > 1.68 µM
Leishmania donovani
  IC90: inactive
Leishmania donovani; Leishmania donovani, 48 h
  IC50: 40.7 µM
Candida albicans
  IC50: Not Active
Nakaseomyces glabratus
  IC50: Not Active
Pichia kudriavzevii
  IC50: 14.2 µM
Cryptococcus neoformans
  IC50: 0.25 µM
Aspergillus fumigatus
  IC50: Not Active
Staphylococcus aureus
  IC50: Not Active
[7]
  IC50: Not Active

## CC(=O)O[C@H]1C(=O)[C@@]2(C)[C@H]([C@H](OC(=O)c3ccccc3)[C@]3(O)C[C@H](OC(=O)[C@H](O)[C@@H](NC(=O)c4ccccc4)c4ccccc4)C(C)=C1C3(C)C)[C@]1(OC(C)=O)CO[C@@H]1C[C@@H]2O [PACLITAXEL]
SK-MEL; [9]
  IC50: 4.1 µM
[8]
  CC50 at 48 h: 0.53 µM
[1]
  CC50 at 48 h: 4.39 µM

## O=C(O)c1cn(C2CC2)c2cc(N3CCNCC3)c(F)cc2c1=O [CIPROFLOXACIN]
[7]; [10]
  IC50: 1.27 µM

## CC1=CO[C@@H]2O[C@]3(C)CC[C@H]4[C@H](C)CC[C@@H]1[C@@]24OO3 [ANHYDRODIHYDROARTEMISININ]
Plasmodium falciparum [2]
  IC50: 0.0158 µM
[3]
  selectivity ratio: > 113
Plasmodium falciparum [4]
  IC50: 0.0255 µM
[5]
  selectivity ratio: > 70
[6]
  CC50: > 1.79 µM
Leishmania donovani
  IC90: inactive
Leishmania donovani; Leishmania donovani, 48 h
  IC50: 30 µM
Candida albicans
  IC50: Not Active
Nakaseomyces glabratus
  IC50: Not Active
Pichia kudriavzevii
  IC50: 56.3 µM
Cryptococcus neoformans
  IC50: 0.3 µM
Aspergillus fumigatus
  IC50: Not Active
Staphylococcus aureus
  IC50: Not Active
[7]; [10]
  IC50: 56.3 µM

## C[C@H]1[C@@H](O[C@@H](CO[C@H]2O[C@@H]3O[C@@]4(C)CC[C@H]5[C@H](C)CC[C@@H]([C@H]2C)[C@@]35OO4)[C@H](O)CO)O[C@@H]2O[C@@]3(C)CC[C@H]4[C@H](C)CC[C@@H]1[C@@]24OO3
Plasmodium falciparum [2]
  IC50: 0.0117 µM
[3]
  selectivity ratio: 71
Plasmodium falciparum [4]
  IC50: 0.014 µM
[5]
  selectivity ratio: 59
Leishmania donovani; Leishmania donovani, 48 h
  IC90: 29.7 µM
  IC50: 6.4 µM
SK-MEL; sk-mel
  IC50: Not Active
KB; kb
  IC50: Not Active
BT-549; bt-549
  IC50: Not Active
SK-OV-3; sk-ov-3
  IC50: Not Active
Vero
  TC50: Not Active
[1]; llc-pk11, 48 h
  TC50: Not Active
Candida albicans; Candida albicans, ATCC 90028, read-out: IC50
  IC50: 0.92 µM
Cryptococcus neoformans
  IC50: 0.53 µM
Aspergillus fumigatus; Aspergillus fumigatus, ATCC 90906, read-out: IC50
  IC50: 7.64 µM
Staphylococcus aureus; Staphylococcus aureus, ATCC 43300, read-out: IC50
  IC50: 22.9 µM
Escherichia coli
  IC50: 7.64 µM
Pseudomonas aeruginosa
  IC50: Not Active
[7]; [10]
  IC50: 15.3 µM

## N=C(N)c1ccc(OCCCCCOc2ccc(C(=N)N)cc2)cc1 [PENTAMIDINE]
Leishmania donovani; Leishmania donovani, 48 h
  IC90: 6.4 µM
  IC50: 2.8 µM

— ChEMBL document CHEMBL1153083, “Antiprotozoal, anticancer and antimicrobial activities of dihydroartemisinin acetal dimers and monomers” (Bioorg Med Chem, 2009)
